Data set [1] concerns Staphylococcus aureus TISTR746. In words: Agar disc diffusion, S. aureus. The data set is classed as cell-based. The note with it: S. aureus TISTR 746; extracts 500 mg/mL on disc; 37 °C, 24 h. In a few lines:
(§1)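 Bacteria suspended in 0.85 % saline to McFarland 0.5 (1.5 × 10^8 CFU/mL) and swabbed onto Mueller–Hinton agar. Sterile paper discs loaded with 10 μL of 500 mg/mL extract. Chloramphenicol positive control, DMSO negative control. Plates incubated aerobically at 37 °C for 24 h. Inhibition zones measured in mm with calipers; three independent experiments, mean ± SEM.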
Background: Agar diffusion results depend on both activity and mobility in agar.

Data set [2] has as its system Escherichia coli TISTR1984. Description: Agar disc diffusion, E. coli. The data set is classed as cell-based. The note with it: E. coli TISTR 1984; extracts 500 mg/mL on disc; 37 °C, 24 h. In a few lines:
as §1

The nature of data set [3]: DPPH free radical scavenging assay. As to conditions: at 1 mg/mL. The procedure, abridged:
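Test compound mixed with 150 μM DPPH reagent, shaken immediately, then held 30 min in the dark at room temperature. Absorbance read at 520 nm. Trolox served as standard and positive control. Three independent experiments, mean ± SEM, one-way ANOVA vs diluent control.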

Data set [4] can be described thus: ABTS free radical scavenging assay. The note with it: at 0.5 mg/mL. The procedure, abridged: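 Free-radical scavenging measured by mixing ABTS working solution with test compound, then incubating 10 min in the dark at room temperature. Absorbance read at 734 nm. Trolox served as standard and positive control. Three independent experiments, mean ± SEM, one-way ANOVA vs diluent control.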

The next data set deals with HEK293T cells. Description: MTT cell viability, HEK293T. The data set is classed as cell-based, human. In a few lines: (§2)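 Cells grown in DMEM/10 % FBS at 37 °C, 5 % CO2, seeded at 5 × 10^3 cells/well and left 24 h. Exposed to extracts (0–400 µg/mL) or cisplatin (0–400 µM) for 24, 48 or 72 h. MTT added for 2 h at 37 °C, formazan dissolved in DMSO, OD read at 570 nm. % viability and IC50 derived; three independent experiments, mean ± SEM.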

The test system of the next data set is MCF10A cells. In words: MTT cell viability, MCF10A. The data set is classed as cell-based, human. The procedure, abridged:
as §2

Data set [5] concerns MCF-7 cells. Description: MTT cell viability, MCF-7. The data set is classed as cell-based, human. As to conditions: MCF-7, MTT. In a few lines: as §2
In data set [6] the test system is MDA-MB-231 cells. Description: MTT cell viability, MDA-MB-231. The data set is classed as cell-based, human. As to conditions: MDA-MB-231, MTT. In a few lines:
as §2

For data set [7], the system named is MCF-7 cells. Description: Clonogenic cell survival assay, MCF-7. The note with it: cisplatin 100 μM, 24 h, p < 0.05 vs control. The data set is classed as cell-based, human. The procedure, abridged:
(§3)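 Cells grown in DMEM/10 % FBS at 37 °C, 5 % CO2, seeded at 2 × 10^5 cells/well and left 24 h. Test compound or cisplatin added for 24 h. Cells trypsinised and reseeded at 1 × 10^3 cells/well without drug for 8–10 days. Fixed in cold methanol 45 min, stained with 0.5 % crystal violet 45 min. Colonies counted by light microscopy as % of untreated control; n = 3, one-way ANOVA.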

In data set [8] the test system is MDA-MB-231 cells. In words: Clonogenic cell survival assay, MDA-MB-231. As to conditions: cisplatin 100 μM, 24 h, p < 0.0001 vs control. The data set is classed as cell-based, human. The procedure, abridged: as §3
For another data set, the system named is RAW264.7 cells. In words: MTT cell viability, RAW264.7. The data set is classed as cell-based, mouse. The note with it: RAW cells, 24 h, compared to untreated cells. The procedure, abridged:
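RAW264.7 macrophages grown in DMEM/10 % FBS at 37 °C, 5 % CO2. Exposed 24 h to dexamethasone (0–100 μM) or LPS (0–100 ng/mL). Viability expressed relative to untreated cells.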

Like-named read-outs stand apart in the source and are kept apart here.

The IC50 is the midpoint of a concentration-inhibition curve.

As to `O=C(N[C@H](CO)[C@H](O)c1ccc([N+](=O)[O-])cc1)C(Cl)Cl` [CHL, Chloramphenicol], the values for the ZOI in [1] and in [2] were 29.75 ± 1.77 mm and 29.75 ± 0.35 mm, respectively.

Regarding `Cc1c(C)c2c(c(C)c1O)CCC(C)(C(=O)O)O2` (centres unmarked) [Trolox], the “DPPH radical inhibition rate” value in [3] was found to be 98.02 ± 0.21%. For the same molecule, in data set [4], the “ABTS radical inhibition rate” value came out at 69.92 ± 3.08%.

In the case of `N.N.[Cl][Pt][Cl]` [cisplatin], the IC50 in the data set on HEK293T cells (read-out: IC50 for 24 h, 24 h) was determined as 62.3 ± 3.1 µM; with HEK293T cells (read-out: IC50 for 48 h, 48 h), 11.6 ± 1.3 µM; with HEK293T cells (read-out: IC50 for 72 h, 72 h), 3.25 ± 0.88 µM; with MCF10A cells (read-out: IC50 for 24 h, 24 h) it was 74.3 ± 3.24 µM; in the data set with MCF10A cells (read-out: IC50 for 48 h, 48 h) it was 37.2 ± 2.72 µM; in the data set with MCF10A cells (read-out: IC50 for 72 h, 72 h) it was 26.2 ± 1.66 µM. The IC50 in the data set on MCF-7 cells [5] (read-out: IC50 for 24 h, 24 h) was found to be 73.8 ± 3.24 µM; with MCF-7 cells [5] (read-out: IC50 for 48 h, 48 h), 41.5 ± 2.8 µM; in the data set on MCF-7 cells [5] (read-out: IC50 for 72 h, 72 h), 32.9 ± 2.63 µM; with MDA-MB-231 cells [6] (read-out: IC50 for 24 h, 24 h) it was 46.7 ± 2.89 µM; in the data set on MDA-MB-231 cells [6] (read-out: IC50 for 48 h, 48 h), 44.7 ± 2.86 µM; in the data set with MDA-MB-231 cells [6] (read-out: IC50 for 72 h, 72 h) it was 33.3 ± 2.64 µM. Besides, the colony formation entry in the data set with MCF-7 cells [7] and in the data set with MDA-MB-231 cells [8] was “significantly decreased” throughout.

Regarding `C[C@@H]1C[C@H]2[C@@H]3CCC4=CC(=O)C=C[C@]4(C)[C@@]3(F)[C@@H](O)C[C@]2(C)[C@@]1(O)C(=O)CO` [dexamethasone], in the data set on RAW264.7 cells (dexamethasone at 0–12.50 μM), the cell viability result is “unchanged”.

As to lipopolysaccharide [LPS], the cell viability result in the data set on RAW264.7 cells (LPS at 0–12.5 ng/mL) is reported as “unchanged”.

The record behind these values is article PMC11402745 (Heliyon, 2024).
